Laboratory results as given in ChEMBL document CHEMBL1149745, “An antiplatelet aggregation principle and X-ray structural analysis of cis-khellactone diester from Peucedanum japonicum” (1992).

Legend:
Assay type in all cases: functional, Oryctolagus cuniculus, Platelet
[1] = Antiplatelet aggregation activity in ADP-induced rabbit platelets assessed as aggregation at 100 ug/ml
In short: (§1)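 Platelets preincubated 3 min at 37° with test agent (100 µg/ml) or 0.5% DMSO as control, then challenged with an inducer: ADP 20 µM, PAF 2 ng/ml, arachidonic acid 100 µM, collagen 10 µg/ml. Percent aggregation reported as means ± S.E.M., n = 3–6, compared against the respective control.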

[2] = Antiplatelet aggregation activity in arachidonic acid-induced rabbit platelets assessed as aggregation at 100 ug/ml; in short: as §1
[3] = Antiplatelet aggregation activity in collagen-induced rabbit platelets assessed as aggregation at 100 ug/ml; in short: as §1
[4] = Antiplatelet aggregation activity in PAF-induced rabbit platelets assessed as aggregation at 100 ug/ml; in short: as §1

| SMILES | Activity [1] [%] | Activity [2] [%] | Activity [3] [%] | Activity [4] [%] |
| --- | --- | --- | --- | --- |
| CC(C)=CC(=O)O[C@H]1c2c(ccc3ccc(=O)oc23)OC(C)(C)[C@H]1OC(=O)CC(C)C (relative stereo) | 64 | 76.3 | 75.7 | 57.4 |
| CC(C)=CC(=O)O[C@H]1c2c(ccc3ccc(=O)oc23)OC(C)(C)[C@H]1OC(=O)C=C(C)C (relative stereo) | 61.7 | 43.6 | 72.3 | 73.2 |
| CC(C)CC(=O)O[C@H]1c2c(ccc3ccc(=O)oc23)OC(C)(C)[C@H]1OC(=O)CC(C)C | 8.8 | 49.8 | 39.3 | 0 |
